# ChEMBL document CHEMBL1629497, “Synthesis and biological evaluation of new N-alkyl 1-aryl-5-(1H-pyrrol-1-yl)-1H-pyrazole-3-carboxamides as cannabinoid receptor ligands” (Eur J Med Chem, 2010)
# pKi: −log10 of the molar value. The source made the active and inactive calls. The rule behind the calls is not given here.
# How the values were obtained:
# [1] = target: Cannabinoid receptor 2 (Homo sapiens, UniProt P34972); assay: Displacement of [3H]CP-55,940 from recombinant human CB2 receptor transfected in HEK cells; format: cell-based, HEK293
# Chain of Cannabinoid receptor 2 (P34972 whole entry): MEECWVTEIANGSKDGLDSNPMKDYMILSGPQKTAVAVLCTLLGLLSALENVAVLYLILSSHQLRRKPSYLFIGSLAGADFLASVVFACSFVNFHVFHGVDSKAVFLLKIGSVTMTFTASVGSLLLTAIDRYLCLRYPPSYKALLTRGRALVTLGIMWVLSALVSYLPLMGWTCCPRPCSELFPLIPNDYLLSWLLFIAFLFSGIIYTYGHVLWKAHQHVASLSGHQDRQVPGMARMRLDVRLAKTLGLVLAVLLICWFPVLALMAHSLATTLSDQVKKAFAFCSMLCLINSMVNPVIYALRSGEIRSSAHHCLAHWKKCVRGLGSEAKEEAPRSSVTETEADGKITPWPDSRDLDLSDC
# Procedure, shortened: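 Competition binding used membranes from HEK cells transfected with hCB1 or hCB2. Data are means of at least three experiments in duplicate. The selectivity index is Ki(CB2)/Ki(CB1).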
# [2] = target: Cannabinoid receptor 1 (Homo sapiens, UniProt P21554); assay: biochemical; format: cell-based, HEK293
# Chain of Cannabinoid receptor 1 (P21554 whole entry): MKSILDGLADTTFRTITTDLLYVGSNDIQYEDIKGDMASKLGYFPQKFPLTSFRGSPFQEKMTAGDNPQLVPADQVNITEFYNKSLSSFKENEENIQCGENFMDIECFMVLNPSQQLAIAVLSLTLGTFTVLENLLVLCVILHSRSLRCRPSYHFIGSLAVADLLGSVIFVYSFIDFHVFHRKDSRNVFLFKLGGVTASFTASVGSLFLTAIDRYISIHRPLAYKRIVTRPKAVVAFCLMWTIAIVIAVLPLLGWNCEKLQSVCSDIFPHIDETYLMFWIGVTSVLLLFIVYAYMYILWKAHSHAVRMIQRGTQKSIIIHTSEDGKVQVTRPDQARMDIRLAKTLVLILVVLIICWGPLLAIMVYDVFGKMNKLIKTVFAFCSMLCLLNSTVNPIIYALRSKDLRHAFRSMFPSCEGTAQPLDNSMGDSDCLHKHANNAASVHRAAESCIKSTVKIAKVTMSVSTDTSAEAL
# [3] = tested on: Rattus norvegicus; assay: Antiobesity activity in diet-induced obese Wistar rat assessed as reduction in food intake at 10 mg/kg, ip measured after 24 hrs relative to vehicle-treated control; format: functional, organism-based; set-up: dose 10 mg/kg
# Procedure, shortened: (§1)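 Adult male Wistar rats (~500 g) were individually housed on an inverted 12:12 h cycle with free access to chow and water. Groups of 7–8, matched for body weight and 3-day food intake, received vehicle or compound i.p. (saline with a few drops of Tween 80, 3 mL/kg) 30 min before lights off. Food and water were weighed at 1–6 h and 24 h. Analysis was by ANOVA and Mann-Whitney.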
# [4] = Mean residence time in Wistar rat brain at 10 mg/kg, ip; format: ADME, organism-based; set-up: dose 10 mg/kg, route intraperitoneal
# Procedure, shortened: (§2)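 Rats (n = 18) were dosed at 10 mg/kg i.p. in 2% Tween 80/98% saline (1 mL/kg). Plasma and brain were sampled at 30, 60, 120, 240 and 480 min and 24 h, then stored at −80 °C. Samples were extracted with internal standard and quantified by LC-MS/MS against calibration curves. Non-compartmental analysis was used, and brain penetration was taken as the AUC ratio. Values are means of three rats.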
# [5] = tested on: Rattus norvegicus; assay: Antiobesity activity in diet-induced obese Wistar rat assessed as water intake at 0.1 mg/kg, ip measured after 24 hrs relative to vehicle-treated control; format: functional, organism-based; set-up: dose 0.1 mg/kg; procedure, shortened: as §1
# [6] = tested on: Rattus norvegicus; assay: Antiobesity activity in diet-induced obese Wistar rat assessed as water intake at 3 mg/kg, ip measured after 24 hrs relative to vehicle-treated control; format: functional, organism-based; set-up: dose 3 mg/kg; procedure, shortened: as §1
# [7] = tested on: Brain; assay: Drug level in Wistar rat brain at 10 mg/kg, ip; format: ADME, organism-based; set-up: dose 10 mg/kg, route intraperitoneal; conditions: in vivo; procedure, shortened: as §2
# [8] = tested on: Rattus norvegicus; assay: Antiobesity activity in diet-induced obese Wistar rat assessed as water intake at 1 mg/kg, ip measured after upto 6 hrs relative to vehicle-treated control; format: functional, organism-based; set-up: dose 1 mg/kg; procedure, shortened: as §1
# [9] = tested on: Rattus norvegicus; assay: Antiobesity activity in diet-induced obese Wistar rat assessed as reduction in food intake at 1 mg/kg, ip measured after 24 hrs relative to vehicle-treated control; format: functional, organism-based; set-up: dose 1 mg/kg; procedure, shortened: as §1
# [10] = tested on: Rattus norvegicus; assay: Antiobesity activity in diet-induced obese Wistar rat assessed as water intake at 0.1 mg/kg, ip measured upto 6 hrs relative to vehicle-treated control; format: functional, organism-based; set-up: dose 0.1 mg/kg; procedure, shortened: as §1
# [11] = Half life in Wistar rat plasma at 10 mg/kg, ip; format: ADME, organism-based; set-up: dose 10 mg/kg, route intraperitoneal; procedure, shortened: as §2
# [12] = tested on: Rattus norvegicus; assay: Antiobesity activity in diet-induced obese Wistar rat assessed as reduction in food intake at 0.1 mg/kg, ip measured after 1 to 6 hrs relative to vehicle-treated control; format: functional, organism-based; set-up: dose 0.1 mg/kg; procedure, shortened: as §1
# [13] = tested on: Rattus norvegicus; assay: Antiobesity activity in diet-induced obese Wistar rat assessed as water intake at 1 mg/kg, ip measured after 24 hrs relative to vehicle-treated control; format: functional, organism-based; set-up: dose 1 mg/kg; procedure, shortened: as §1
# [14] = tested on: Rattus norvegicus; assay: Antiobesity activity in diet-induced obese Wistar rat assessed as reduction in food intake at 10 mg/kg, ip measured after 1 to 6 hrs relative to vehicle-treated control; format: functional; set-up: scale not given: the % may be the effect or the level left; conditions: route intraperitoneal; procedure, shortened: as §1
# [15] = Half life in Wistar rat brain at 10 mg/kg, ip; format: ADME, organism-based; set-up: dose 10 mg/kg, route intraperitoneal; procedure, shortened: as §2
# [16] = Tmax in Wistar rat plasma at 10 mg/kg, ip; format: ADME, organism-based; set-up: dose 10 mg/kg, route intraperitoneal; procedure, shortened: as §2
# [17] = Tmax in Wistar rat brain at 10 mg/kg, ip; format: ADME, organism-based; set-up: dose 10 mg/kg, route intraperitoneal; procedure, shortened: as §2
# [18] = tested on: Rattus norvegicus; assay: Antiobesity activity in diet-induced obese Wistar rat assessed as reduction in food intake at 1 mg/kg, ip measured after 1 to 6 hrs relative to vehicle-treated control; format: functional; set-up: scale not given: the % may be the effect or the level left; conditions: route intraperitoneal; procedure, shortened: as §1
# [19] = AUC in Wistar rat brain at 10 mg/kg, ip; format: ADME, organism-based; set-up: dose 10 mg/kg, route intraperitoneal; procedure, shortened: as §2
# [20] = Mean residence time in Wistar rat plasma at 10 mg/kg, ip; format: ADME, organism-based; set-up: dose 10 mg/kg, route intraperitoneal; procedure, shortened: as §2
# [21] = AUC (last) in Wistar rat plasma at 10 mg/kg, ip; format: ADME, organism-based; set-up: dose 10 mg/kg, route intraperitoneal, time 0 - last; procedure, shortened: as §2
# [22] = tested on: Rattus norvegicus; assay: Antiobesity activity in diet-induced obese Wistar rat assessed as water intake at 10 mg/kg, ip measured upto 6 hrs relative to vehicle-treated control; format: functional, organism-based; set-up: dose 10 mg/kg; procedure, shortened: as §1
# [23] = Cmax in Wistar rat plasma at 10 mg/kg, ip; format: ADME, organism-based; set-up: dose 10 mg/kg, route intraperitoneal; procedure, shortened: as §2
# [24] = tested on: Rattus norvegicus; assay: Antiobesity activity in diet-induced obese Wistar rat assessed as water intake at 10 mg/kg, ip measured after 24 hrs relative to vehicle-treated control; format: functional, organism-based; set-up: dose 10 mg/kg; procedure, shortened: as §1
# [25] = Cmax in Wistar rat brain at 10 mg/kg, ip; format: ADME, organism-based; set-up: dose 10 mg/kg, route intraperitoneal; procedure, shortened: as §2
# [26] = tested on: Rattus norvegicus; assay: Antiobesity activity in diet-induced obese Wistar rat assessed as reduction in food intake at 3 mg/kg, ip measured after 24 hrs relative to vehicle-treated control; format: functional, organism-based; set-up: dose 3 mg/kg; procedure, shortened: as §1
# [27] = tested on: Rattus norvegicus; assay: Antiobesity activity in diet-induced obese Wistar rat assessed as water intake at 3 mg/kg, ip measured upto 6 hrs relative to vehicle-treated control; format: functional, organism-based; set-up: dose 3 mg/kg; procedure, shortened: as §1
# [28] = tested on: Rattus norvegicus; assay: Antiobesity activity in diet-induced obese Wistar rat assessed as reduction in food intake at 3 mg/kg, ip measured after 1 to 6 hrs relative to vehicle-treated control; format: functional; set-up: scale not given: the % may be the effect or the level left; conditions: route intraperitoneal; procedure, shortened: as §1
compound,measurement,setting,value
CCC(C)(C)NC(=O)c1nn(-c2ccc(Cl)cc2Cl)c(-n2c(C)ccc2C)c1C,pKi,[1],6.92
same,pKi,[2],6.71
Cc1c(C(=O)NC(C)C)nn(-c2ccc(Cl)cc2Cl)c1-n1c(C)ccc1C,pKi,[1],5.75
same,pKi,[2],6.63
Cc1c(C(=O)NCCCCCO)nn(-c2ccc(Cl)cc2Cl)c1-n1cccc1,pKi,[1],5.63
same,pKi,[2],6.27
Cc1c(C(=O)NC(C)(C)C)nn(-c2ccc(Cl)cc2Cl)c1-n1cccc1,pKi,[1],7.84
same,pKi,[2],7.05
CCCCCCNC(=O)c1nn(-c2ccc(Cl)cc2Cl)c(-n2cccc2)c1C,Activity,[3],inactive
same,MRT,[4],14.3 h
same,Activity,[5],inactive
same,Activity,[6],inactive
same,Activity,[7],97%
same,Activity,[8],inactive
same,Activity,[9],inactive
same,Activity,[10],inactive
same,half-life,[11],13.9 h
same,Activity,[12],inactive
same,Activity,[13],inactive
same,pKi,[1],6.42
same,Activity,[14],25%
same,half-life,[15],14.4 h
same,Tmax,[16],0.5 h
same,Tmax,[17],0.5 h
same,Activity,[18],10%
same,AUC,[19],330 ng·h/mL
same,MRT,[20],14.8 h
same,AUC(0-t),[21],340 ng·h/mL
same,pKi,[2],6.91
same,Activity,[22],inactive
same,Cmax,[23],170 ng/mL
same,Activity,[24],inactive
same,Cmax,[25],110 ng/mL
CCCCCNC(=O)c1nn(-c2ccc(Cl)cc2Cl)c(-n2cccc2)c1C,pKi,[1],6.69
same,pKi,[2],7.09
Cc1c(C(=O)NCCCCCO)nn(-c2ccc(Cl)cc2Cl)c1-n1c(C)ccc1C,pKi,[1],5.49
same,pKi,[2],6.43
CCCCCCC(C)NC(=O)c1nn(-c2ccc(Cl)cc2Cl)c(-n2c(C)ccc2C)c1C (stereo unspecified),pKi,[1],6.87
same,pKi,[2],6.98
Cc1c(C(=O)NCCC(C)(C)C)nn(-c2ccc(Cl)cc2Cl)c1-n1cccc1,pKi,[1],7.28
same,pKi,[2],7.34
Cc1c(C(=O)NCCC(C)(C)C)nn(-c2ccc(F)cc2F)c1-n1c(C)ccc1C,pKi,[1],6.79
same,pKi,[2],7.04
CCCCNC(=O)c1nn(-c2ccc(Cl)cc2Cl)c(-n2cccc2)c1C,pKi,[1],6.10
same,pKi,[2],6.56
CCCNC(=O)c1nn(-c2ccc(Cl)cc2Cl)c(-n2c(C)ccc2C)c1C,pKi,[1],5.71
same,pKi,[2],6.54
CCCCCCNC(=O)c1nn(-c2ccc(F)cc2F)c(-n2c(C)ccc2C)c1C,pKi,[1],6.31
same,pKi,[2],6.51
CCCCCNC(=O)c1nn(-c2ccc(Cl)cc2Cl)c(-n2c(C)ccc2C)c1C,pKi,[1],6.31
same,pKi,[2],6.74
CCCCCCCNC(=O)c1nn(-c2ccc(F)cc2F)c(-n2c(C)ccc2C)c1C,pKi,[1],6.44
same,pKi,[2],6.43
CCCCNC(=O)c1nn(-c2ccc(Cl)cc2Cl)c(-n2c(C)ccc2C)c1C,pKi,[1],6.34
same,pKi,[2],6.91
CCC(C)(C)NC(=O)c1nn(-c2ccc(Cl)cc2Cl)c(-n2cccc2)c1C,pKi,[1],8.24
same,pKi,[2],7.32
Cc1c(C(=O)NC(C)C)nn(-c2ccc(Cl)cc2Cl)c1-n1cccc1,pKi,[1],5.95
same,pKi,[2],6.28
CCCCCCCNC(=O)c1nn(-c2ccc(Cl)cc2Cl)c(-n2c(C)ccc2C)c1C,pKi,[1],6.69
same,pKi,[2],7.01
Cc1c(C(=O)NC(C)(C)C)nn(-c2ccc(Cl)cc2Cl)c1-n1c(C)ccc1C,pKi,[1],7.69
same,pKi,[2],6.82
Cc1c(C(=O)NCCC(C)(C)C)nn(-c2ccc(Cl)cc2Cl)c1-n1c(C)ccc1C,Activity,[3],Active
same,Activity,[5],inactive
same,Activity,[6],inactive
same,Activity,[26],Active
same,Activity,[13],inactive
same,pKi,[1],6.87
same,Activity,[27],inactive
same,Activity,[14],30%
same,pKi,[2],7.43
same,Activity,[28],10%
same,Activity,[22],inactive
same,Activity,[24],inactive
CCCCCCCNC(=O)c1nn(-c2ccc(Cl)cc2Cl)c(-n2cccc2)c1C,pKi,[1],6.59
same,pKi,[2],6.68
CCCNC(=O)c1nn(-c2ccc(Cl)cc2Cl)c(-n2cccc2)c1C,pKi,[1],5.83
same,pKi,[2],6.26
CCCCCCC(C)NC(=O)c1nn(-c2ccc(Cl)cc2Cl)c(-n2cccc2)c1C (stereo unspecified),pKi,[1],6.62
same,pKi,[2],6.80
